Our source for the inhibition and Activity values is ChEMBL document CHEMBL2390926, “Identification of novel FLT3 kinase inhibitors” (Eur J Med Chem, 2013).

Each structure is given as a SMILES string. Activity calls are given as the source filed them. No cut-off for these calls is given here.

For assay [1], the target named is Tyrosine-protein kinase Yes (Homo sapiens) (UniProt P07947). The experiment in a line: Inhibition of YES (unknown origin) transfected in mouse Ba/F3 cells at 5 uM after 24 hrs. The settings on record: BaF3. It is filed as cell-based.
Assay [2] has as its target T1, Tyrosine-protein kinase receptor TYRO3 (Homo sapiens) (UniProt Q06418).
T1 sequence (whole entry): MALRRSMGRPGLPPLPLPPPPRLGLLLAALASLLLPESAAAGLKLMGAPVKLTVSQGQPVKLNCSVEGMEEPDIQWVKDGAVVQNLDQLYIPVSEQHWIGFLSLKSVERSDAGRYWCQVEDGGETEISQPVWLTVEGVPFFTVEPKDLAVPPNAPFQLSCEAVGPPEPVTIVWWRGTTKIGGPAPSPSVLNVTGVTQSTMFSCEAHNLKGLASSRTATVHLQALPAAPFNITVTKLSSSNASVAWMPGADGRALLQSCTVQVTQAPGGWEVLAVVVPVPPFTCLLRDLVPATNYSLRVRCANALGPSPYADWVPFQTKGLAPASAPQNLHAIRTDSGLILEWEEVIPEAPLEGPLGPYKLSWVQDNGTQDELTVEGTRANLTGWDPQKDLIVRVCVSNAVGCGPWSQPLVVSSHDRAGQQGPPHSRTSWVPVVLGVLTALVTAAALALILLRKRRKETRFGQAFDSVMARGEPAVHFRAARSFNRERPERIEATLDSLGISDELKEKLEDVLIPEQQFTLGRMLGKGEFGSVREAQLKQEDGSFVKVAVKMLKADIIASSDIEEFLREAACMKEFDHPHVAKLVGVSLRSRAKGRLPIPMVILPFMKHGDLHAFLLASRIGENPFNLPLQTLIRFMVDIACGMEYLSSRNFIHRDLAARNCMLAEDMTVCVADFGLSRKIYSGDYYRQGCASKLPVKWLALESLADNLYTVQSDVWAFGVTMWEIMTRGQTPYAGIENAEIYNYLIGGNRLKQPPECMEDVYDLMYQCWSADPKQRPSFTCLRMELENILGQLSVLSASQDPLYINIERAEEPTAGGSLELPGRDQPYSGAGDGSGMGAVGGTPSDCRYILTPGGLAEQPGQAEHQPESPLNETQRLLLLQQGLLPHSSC
The experiment in a line: Inhibition of TYRO3 (unknown origin) transfected in mouse Ba/F3 cells at 5 uM after 24 hrs. It is filed as cell-based. The settings on record: BaF3.

In assay [3] the target is T2, Non-receptor tyrosine-protein kinase TNK1 (Homo sapiens) (UniProt Q13470).
T2 sequence (whole entry): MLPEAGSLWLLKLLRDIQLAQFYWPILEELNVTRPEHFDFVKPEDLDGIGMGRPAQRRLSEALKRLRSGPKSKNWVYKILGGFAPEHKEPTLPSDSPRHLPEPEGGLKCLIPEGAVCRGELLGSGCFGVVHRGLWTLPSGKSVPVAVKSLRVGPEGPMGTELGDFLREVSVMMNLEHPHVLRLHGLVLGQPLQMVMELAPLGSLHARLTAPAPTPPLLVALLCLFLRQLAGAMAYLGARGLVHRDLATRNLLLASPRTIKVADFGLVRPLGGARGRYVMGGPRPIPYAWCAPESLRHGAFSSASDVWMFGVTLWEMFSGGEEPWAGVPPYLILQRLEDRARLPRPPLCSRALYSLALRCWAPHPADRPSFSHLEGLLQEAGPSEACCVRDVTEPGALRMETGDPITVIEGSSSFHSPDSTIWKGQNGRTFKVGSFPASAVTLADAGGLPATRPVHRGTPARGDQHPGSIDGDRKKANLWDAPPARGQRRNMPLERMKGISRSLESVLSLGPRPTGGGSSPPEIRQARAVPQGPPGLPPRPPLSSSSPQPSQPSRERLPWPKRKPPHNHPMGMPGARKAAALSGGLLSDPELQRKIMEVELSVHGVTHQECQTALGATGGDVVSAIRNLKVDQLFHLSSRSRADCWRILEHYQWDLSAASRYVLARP
The experiment in a line: Inhibition of TNK1 (unknown origin) transfected in mouse Ba/F3 cells at 5 uM after 24 hrs. The settings on record: BaF3. It is filed as cell-based.

Assay [4] addresses Tyrosine-protein kinase SYK (Homo sapiens) (UniProt P43405). The experiment in a line: Inhibition of SYK (unknown origin) transfected in mouse Ba/F3 cells at 5 uM after 24 hrs. The settings on record: BaF3. It is filed as cell-based.
For assay [5], the target named is Proto-oncogene tyrosine-protein kinase ROS (Homo sapiens) (UniProt P08922). The experiment in a line: Inhibition of ROS1 (unknown origin) transfected in mouse Ba/F3 cells at 5 uM after 24 hrs. The settings on record: BaF3. It is filed as cell-based.
For assay [6], the target named is Insulin-like growth factor 1 receptor (Homo sapiens) (UniProt P08069). The assay is described as follows: Inhibition of IGF1R (unknown origin) transfected in mouse Ba/F3 cells at 5 uM after 24 hrs. The class given is cell-based. The following applies: BaF3. The gist of the method:
(§1)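 Kinase specificity panel: each Ba/F3 line transformed with one of 24 tyrosine kinases depends on that kinase to grow. Cells were given compound at 1 or 5 µM for 24 h, with DMSO as comparator. Percentage growth was read by ATP-lite luminescence and reported as mean ± SEM.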

Assay [7] concerns the target Tyrosine-protein kinase HCK (Homo sapiens) (UniProt P08631). The assay is described as follows: Inhibition of HCK (unknown origin) transfected in mouse Ba/F3 cells at 5 uM after 24 hrs. It is filed as cell-based. The settings on record: BaF3. The method in brief: as §1
For assay [8], the target named is Tyrosine-protein kinase Fyn (Homo sapiens) (UniProt P06241). The experiment in a line: Inhibition of FYN (unknown origin) transfected in mouse Ba/F3 cells at 5 uM after 24 hrs. The settings on record: BaF3. It is filed as cell-based. The method in brief:
as §1

For assay [9], the target named is Receptor tyrosine-protein kinase erbB-2 (Homo sapiens) (UniProt P04626). The experiment in a line: Inhibition of ERBB2 (unknown origin) transfected in mouse Ba/F3 cells at 5 uM after 24 hrs. It is filed as cell-based. The following applies: BaF3. The gist of the method:
as §1

Assay [10] concerns the target Ephrin type-A receptor 7 (Homo sapiens) (UniProt Q15375). The assay is described as follows: Inhibition of EPHA7 (unknown origin) transfected in mouse Ba/F3 cells at 5 uM after 24 hrs. The settings on record: BaF3. The class given is cell-based. The method in brief:
as §1

The target in assay [11] is Ephrin type-A receptor 5 (Homo sapiens) (UniProt P54756). The assay is described as follows: Inhibition of EPHA5 (unknown origin) transfected in mouse Ba/F3 cells at 5 uM after 24 hrs. It is filed as cell-based. The following applies: BaF3. The gist of the method: as §1
The target in assay [12] is Epidermal growth factor receptor (Homo sapiens) (UniProt P00533). The assay is described as follows: Inhibition of EGFR (unknown origin) transfected in mouse Ba/F3 cells at 5 uM after 24 hrs. The class given is cell-based. The following applies: BaF3. The gist of the method:
as §1

Assay [13] deals with Tyrosine-protein kinase receptor UFO (Homo sapiens) (UniProt P30530). The assay is described as follows: Inhibition of AXL (unknown origin) transfected in mouse Ba/F3 cells at 5 uM after 24 hrs. The settings on record: BaF3. It is filed as cell-based. The gist of the method:
as §1

Assay [14] addresses Tyrosine-protein kinase ABL2 (Homo sapiens) (UniProt P42684). The assay is described as follows: Inhibition of ABL2 (unknown origin) transfected in mouse Ba/F3 cells at 5 uM after 24 hrs. The class given is cell-based. The following applies: BaF3. The gist of the method: as §1
Another assay relates to BaF3. The assay is described as follows: Cytotoxicity against mouse BA/F3 cells transfected with […] at 1 uM after 24 hrs by plate reader analysis. It is filed as functional, cell-based.

Sequence of Insulin-like growth factor 1 receptor (Homo sapiens) (P08069 31-736 limits assumed): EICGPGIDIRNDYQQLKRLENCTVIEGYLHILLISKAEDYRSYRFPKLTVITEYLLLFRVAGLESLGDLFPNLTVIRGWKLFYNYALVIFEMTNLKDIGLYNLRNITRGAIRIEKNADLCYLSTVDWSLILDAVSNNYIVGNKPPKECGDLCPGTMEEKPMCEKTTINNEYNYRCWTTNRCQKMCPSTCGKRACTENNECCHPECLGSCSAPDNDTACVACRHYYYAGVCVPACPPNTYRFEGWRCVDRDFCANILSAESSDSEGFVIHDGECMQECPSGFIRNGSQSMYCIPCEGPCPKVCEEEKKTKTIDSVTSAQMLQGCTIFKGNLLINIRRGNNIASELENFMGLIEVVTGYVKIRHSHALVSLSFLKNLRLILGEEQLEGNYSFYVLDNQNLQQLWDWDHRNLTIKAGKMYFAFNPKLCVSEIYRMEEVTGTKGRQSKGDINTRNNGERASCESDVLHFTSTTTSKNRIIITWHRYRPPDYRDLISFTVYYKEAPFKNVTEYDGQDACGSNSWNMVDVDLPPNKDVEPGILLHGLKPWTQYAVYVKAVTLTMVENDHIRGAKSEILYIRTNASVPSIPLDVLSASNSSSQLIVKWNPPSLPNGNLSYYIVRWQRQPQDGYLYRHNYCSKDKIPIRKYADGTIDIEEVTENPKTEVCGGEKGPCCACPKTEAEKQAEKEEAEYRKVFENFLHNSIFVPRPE
Sequence of Insulin-like growth factor 1 receptor (Homo sapiens) (P08069 741-1367 limits assumed): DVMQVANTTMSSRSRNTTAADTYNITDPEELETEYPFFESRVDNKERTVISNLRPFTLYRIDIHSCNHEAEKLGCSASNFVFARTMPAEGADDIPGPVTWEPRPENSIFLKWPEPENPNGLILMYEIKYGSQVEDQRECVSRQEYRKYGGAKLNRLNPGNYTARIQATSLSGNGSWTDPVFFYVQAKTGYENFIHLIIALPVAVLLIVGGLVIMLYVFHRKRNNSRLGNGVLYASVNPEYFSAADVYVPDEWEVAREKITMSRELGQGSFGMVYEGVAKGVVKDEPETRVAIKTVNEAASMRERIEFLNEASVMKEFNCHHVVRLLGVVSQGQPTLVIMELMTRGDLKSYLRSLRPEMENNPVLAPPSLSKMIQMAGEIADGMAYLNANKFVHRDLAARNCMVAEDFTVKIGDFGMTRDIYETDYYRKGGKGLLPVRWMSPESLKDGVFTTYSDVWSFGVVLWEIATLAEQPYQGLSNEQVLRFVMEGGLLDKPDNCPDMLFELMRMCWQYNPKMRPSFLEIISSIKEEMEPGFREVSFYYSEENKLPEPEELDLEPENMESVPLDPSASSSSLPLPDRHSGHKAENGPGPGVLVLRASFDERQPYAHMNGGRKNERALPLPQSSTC
Sequence of Tyrosine-protein kinase Fyn (Homo sapiens) (P06241 2-537 limits assumed): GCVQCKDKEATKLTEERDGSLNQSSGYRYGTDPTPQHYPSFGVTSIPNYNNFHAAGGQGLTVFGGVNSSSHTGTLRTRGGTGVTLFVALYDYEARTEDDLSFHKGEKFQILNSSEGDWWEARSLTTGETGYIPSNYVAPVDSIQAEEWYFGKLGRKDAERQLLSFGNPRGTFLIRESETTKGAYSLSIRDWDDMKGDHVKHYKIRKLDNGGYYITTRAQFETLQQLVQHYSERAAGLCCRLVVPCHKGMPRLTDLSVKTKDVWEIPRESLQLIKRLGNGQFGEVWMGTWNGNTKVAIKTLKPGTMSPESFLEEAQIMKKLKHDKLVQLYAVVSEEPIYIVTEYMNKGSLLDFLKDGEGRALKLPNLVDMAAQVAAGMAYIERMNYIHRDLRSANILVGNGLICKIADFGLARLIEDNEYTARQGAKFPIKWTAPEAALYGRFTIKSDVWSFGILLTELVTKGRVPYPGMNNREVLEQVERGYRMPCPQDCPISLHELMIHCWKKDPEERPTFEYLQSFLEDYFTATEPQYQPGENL
Sequence of Ephrin type-A receptor 5 (Homo sapiens) (P54756 whole entry): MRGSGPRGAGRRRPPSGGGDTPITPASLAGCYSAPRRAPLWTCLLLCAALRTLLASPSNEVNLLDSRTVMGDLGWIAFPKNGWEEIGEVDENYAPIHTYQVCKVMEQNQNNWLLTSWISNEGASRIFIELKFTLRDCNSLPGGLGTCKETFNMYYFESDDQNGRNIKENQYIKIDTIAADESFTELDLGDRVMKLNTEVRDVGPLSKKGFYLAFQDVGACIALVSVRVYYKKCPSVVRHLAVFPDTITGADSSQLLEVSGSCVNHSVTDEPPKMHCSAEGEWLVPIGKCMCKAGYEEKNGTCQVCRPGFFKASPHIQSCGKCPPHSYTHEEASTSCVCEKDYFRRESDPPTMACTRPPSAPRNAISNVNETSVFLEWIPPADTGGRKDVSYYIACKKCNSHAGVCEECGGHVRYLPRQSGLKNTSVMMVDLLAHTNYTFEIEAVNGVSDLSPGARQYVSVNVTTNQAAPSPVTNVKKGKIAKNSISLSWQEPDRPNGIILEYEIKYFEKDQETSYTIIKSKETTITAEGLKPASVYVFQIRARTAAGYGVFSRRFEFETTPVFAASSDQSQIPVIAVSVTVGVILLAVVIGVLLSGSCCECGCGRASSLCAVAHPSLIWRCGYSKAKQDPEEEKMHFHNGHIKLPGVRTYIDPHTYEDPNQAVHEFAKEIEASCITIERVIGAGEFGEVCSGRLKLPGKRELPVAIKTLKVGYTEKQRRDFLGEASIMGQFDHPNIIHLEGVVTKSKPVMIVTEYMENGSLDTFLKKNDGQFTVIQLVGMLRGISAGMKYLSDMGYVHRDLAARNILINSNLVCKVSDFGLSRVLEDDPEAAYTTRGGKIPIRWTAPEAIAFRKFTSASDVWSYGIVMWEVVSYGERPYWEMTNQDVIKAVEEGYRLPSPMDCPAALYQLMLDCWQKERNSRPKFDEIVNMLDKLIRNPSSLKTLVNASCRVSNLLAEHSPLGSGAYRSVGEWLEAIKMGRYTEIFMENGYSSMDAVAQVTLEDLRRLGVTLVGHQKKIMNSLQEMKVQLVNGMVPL
Sequence of Tyrosine-protein kinase Yes (Homo sapiens) (P07947 2-543 limits assumed): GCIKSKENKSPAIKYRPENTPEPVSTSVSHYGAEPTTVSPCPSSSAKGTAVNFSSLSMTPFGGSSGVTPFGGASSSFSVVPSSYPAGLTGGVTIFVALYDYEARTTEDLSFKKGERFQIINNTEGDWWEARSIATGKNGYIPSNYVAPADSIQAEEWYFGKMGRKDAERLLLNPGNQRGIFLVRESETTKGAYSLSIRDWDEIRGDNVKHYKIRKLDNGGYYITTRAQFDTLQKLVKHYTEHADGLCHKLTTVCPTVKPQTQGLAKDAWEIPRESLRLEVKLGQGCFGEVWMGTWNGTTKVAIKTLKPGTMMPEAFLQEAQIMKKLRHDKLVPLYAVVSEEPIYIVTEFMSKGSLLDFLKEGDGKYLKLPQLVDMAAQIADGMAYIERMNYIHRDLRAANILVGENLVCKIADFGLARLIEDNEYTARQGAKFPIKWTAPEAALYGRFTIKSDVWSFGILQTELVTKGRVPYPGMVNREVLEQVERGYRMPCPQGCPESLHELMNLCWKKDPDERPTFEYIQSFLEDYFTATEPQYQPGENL
Sequence of Ephrin type-A receptor 7 (Homo sapiens) (Q15375 28-998 limits assumed): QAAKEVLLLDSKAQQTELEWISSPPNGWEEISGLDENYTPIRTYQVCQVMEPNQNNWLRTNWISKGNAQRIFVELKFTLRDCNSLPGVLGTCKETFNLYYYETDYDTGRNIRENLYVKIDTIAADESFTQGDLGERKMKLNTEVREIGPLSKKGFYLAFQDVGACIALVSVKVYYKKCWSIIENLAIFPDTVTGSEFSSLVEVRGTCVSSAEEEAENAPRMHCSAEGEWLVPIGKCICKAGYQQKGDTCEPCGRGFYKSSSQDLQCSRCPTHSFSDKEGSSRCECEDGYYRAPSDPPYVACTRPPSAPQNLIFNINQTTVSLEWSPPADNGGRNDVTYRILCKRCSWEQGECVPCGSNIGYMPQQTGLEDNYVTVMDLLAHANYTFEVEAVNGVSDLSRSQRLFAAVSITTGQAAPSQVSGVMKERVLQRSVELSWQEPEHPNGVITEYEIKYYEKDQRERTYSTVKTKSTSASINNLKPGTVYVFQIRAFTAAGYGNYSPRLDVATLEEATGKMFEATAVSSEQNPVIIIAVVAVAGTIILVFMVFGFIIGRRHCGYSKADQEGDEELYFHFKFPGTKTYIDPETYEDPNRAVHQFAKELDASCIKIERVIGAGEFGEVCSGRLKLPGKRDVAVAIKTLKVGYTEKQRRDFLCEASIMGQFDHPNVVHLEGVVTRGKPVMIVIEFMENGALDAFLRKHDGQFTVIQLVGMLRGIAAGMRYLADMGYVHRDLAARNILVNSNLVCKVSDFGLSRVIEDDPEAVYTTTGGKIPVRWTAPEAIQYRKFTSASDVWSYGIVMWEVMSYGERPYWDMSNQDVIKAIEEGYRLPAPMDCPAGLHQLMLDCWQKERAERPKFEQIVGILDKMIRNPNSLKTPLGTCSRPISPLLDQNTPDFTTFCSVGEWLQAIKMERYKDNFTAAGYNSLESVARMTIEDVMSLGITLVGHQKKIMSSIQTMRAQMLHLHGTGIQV
Sequence of Tyrosine-protein kinase HCK (Homo sapiens) (P08631 2-526 limits assumed): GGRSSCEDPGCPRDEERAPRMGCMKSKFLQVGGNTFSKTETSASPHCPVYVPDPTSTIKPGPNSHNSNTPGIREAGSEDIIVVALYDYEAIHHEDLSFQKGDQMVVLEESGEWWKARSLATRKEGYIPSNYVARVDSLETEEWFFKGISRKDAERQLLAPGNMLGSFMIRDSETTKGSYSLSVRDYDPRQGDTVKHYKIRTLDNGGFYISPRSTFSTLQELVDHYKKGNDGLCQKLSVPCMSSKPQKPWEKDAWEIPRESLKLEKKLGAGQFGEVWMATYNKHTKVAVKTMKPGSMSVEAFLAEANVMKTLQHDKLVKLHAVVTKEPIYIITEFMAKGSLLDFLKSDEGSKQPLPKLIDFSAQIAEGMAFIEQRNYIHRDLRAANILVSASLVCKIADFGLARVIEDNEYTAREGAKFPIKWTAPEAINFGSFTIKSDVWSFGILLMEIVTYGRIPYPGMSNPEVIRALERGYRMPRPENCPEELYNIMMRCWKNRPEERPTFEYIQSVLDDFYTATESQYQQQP

As for `Cc1ccc(-n2cnc3cc(Nc4nnc(C)c5ccccc45)ccc32)cc1`, the inhibition result in assay [1], in [2], in assay [3], in assay [4], in assay [5] and in assay [6] was “inactive” each time. Besides, the inhibition entry in [7], in [8], in assay [9], in [10], in [11] and in assay [12] was “inactive” in each case. In addition, the inhibition entry in assay [13] and in assay [14] was “inactive” each time. Also, the outcome in the assay on BaF3 was Active.

For `Fc1ccc(-c2n[nH]cc2-c2ccncc2)cc1Cl`, the inhibition entry in [1], in assay [2], in [3], in assay [4], in [6] and in assay [7] was “inactive” in each case. Moreover, the inhibition result in assay [8], in [9], in assay [10], in [12] and in assay [13] was “inactive” in each case. Moreover, the inhibition result in assay [5], in assay [11] and in [14] was “Active” throughout.

For `COc1ccc(C(=O)Nc2cc(-c3ccccc3)[nH]n2)cc1`, the result in the assay with BaF3 was Active.
